Laboratory results from ChEMBL document CHEMBL1156500, “Characterization of the metabolic activation of hepatitis C virus nucleoside inhibitor beta-D-2'-Deoxy-2'-fluoro-2'-C-methylcytidine (PSI-6130) and identification of a novel active 5'-triphosphate species” (J Biol Chem, 2007).

Columns and labels:
Format in all cases: ADME, cell-based
Details in all cases: hepatocytes
Hepatocyte [1] = assay: Drug uptake in human hepatocyte at 2 uM after 1 hr assessed per 10^6 cells
Outline: (§1)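 Primary human hepatocytes from 4 donors were plated at 1.5 million cells/well on collagen and recovered for ≥18 h. They were dosed with 3H-labelled drug at 2 μM (10 μCi/ml) for 1–72 h, in duplicate, at 37°C. Cold 60% methanol extracts were run on SAX ion-exchange HPLC with radiometric detection and compared with reference standards. Results are pmol/10^6 cells, mean ± S.D.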

Hepatocyte [2] = assay: Drug uptake in human hepatocyte at 2 uM after 6 hrs assessed as 4-amino-1-((2R,3R,4R,5R)-3-fluoro-4-hydroxy-5-(hydroxymethyl)-3-methyl-tetrahydrofuran-2-yl)pyrimitrin-2(1H)-one tri phosphate level per 10^6 cells; outline: as §1
Hepatocyte [3] = assay: Drug uptake in human hepatocyte at 250 uM after 24 hrs assessed as 1-((2R,3R,4R,5R)-3-fluoro-4-hydroxy-5-(hydroxymethyl)-3-methyl-tetrahydrofuran-2-yl)pyrimidine-2,4(1H,3H)-dione di phosphate level per 10^6 cells
Outline: (§2)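 Primary human hepatocytes from 3 donors were plated on collagen and recovered for ≥18 h. They were exposed for 24 h, in duplicate, to 0–250 μM drug: 3H-labelled material diluted with unlabelled compound. Total intracellular radioactivity and individual phosphates were measured in methanol extracts by SAX HPLC with radiometric detection. Results are pmol/10^6 cells, mean ± S.D.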

Hepatocyte [4] = assay: Drug uptake in human hepatocyte at 25 uM after 24 hrs assessed as 4-amino-1-((2R,3R,4R,5R)-3-fluoro-4-hydroxy-5-(hydroxymethyl)-3-methyl-tetrahydrofuran-2-yl)pyrimidin-2(1H)-one tri phosphate level per 10^6 cells; outline: as §2
Hepatocyte [5] = assay: Drug uptake in human hepatocyte at 25 uM after 24 hrs assessed as 1-((2R,3R,4R,5R)-3-fluoro-4-hydroxy-5-(hydroxymethyl)-3-methyl-tetrahydrofuran-2-yl)pyrimidine-2,4(1H,3H)-dione di phosphate level per 10^6 cells; outline: as §2
Hepatocyte [6] = assay: Drug uptake in human hepatocyte at 10 uM after 24 hrs assessed as 1-((2R,3R,4R,5R)-3-fluoro-4-hydroxy-5-(hydroxymethyl)-3-methyl-tetrahydrofuran-2-yl)pyrimidine-2,4(1H,3H)-dione di phosphate level per 10^6 cells; outline: as §2
Hepatocyte [7] = assay: Drug uptake in human hepatocyte at 2 uM after 48 hrs assessed per 10^6 cells; outline: as §1
Hepatocyte [8] = assay: (§3) Drug uptake in human hepatocyte at 2 uM after 24 hrs assessed per 10^6 cells
Hepatocyte [9] = assay: Drug uptake in human hepatocyte at 2 uM after 72 hrs assessed as 4-amino-1-((2R,3R,4R,5R)-3-fluoro-4-hydroxy-5-(hydroxymethyl)-3-methyl-tetrahydrofuran-2-yl)pyrimitrin-2(1H)-one tri phosphate level per 10^6 cells; outline: as §1
Hepatocyte [10] = assay: Drug uptake in human hepatocyte at 100 uM after 24 hrs assessed per 10^6 cells; outline: as §2
Hepatocyte [11] = assay: Drug uptake in human hepatocyte at 2 uM after 24 hrs assessed as 4-amino-1-((2R,3R,4R,5R)-3-fluoro-4-hydroxy-5-(hydroxymethyl)-3-methyl-tetrahydrofuran-2-yl)pyrimidin-2(1H)-one tri phosphate level per 10^6 cells; outline: as §2
Hepatocyte [12] = assay: Drug uptake in human hepatocyte at 2 uM after 72 hrs assessed as 1-((2R,3R,4R,5R)-3-fluoro-4-hydroxy-5-(hydroxymethyl)-3-methyl-tetrahydrofuran-2-yl)[…] tri phosphate level per 10^6 cells; outline: as §1
Hepatocyte [13] = assay: Drug uptake in human hepatocyte at 2 uM after 24 hrs assessed as 4-amino-1-((2R,3R,4R,5R)-3-fluoro-4-hydroxy-5-(hydroxymethyl)-3-methyl-tetrahydrofuran-2-yl)[…]-2(1H)-one tri phosphate level per 10^6 cells; outline: as §1
Hepatocyte [14] = assay: as §3; remark: listed apart in the source
Hepatocyte [15] = assay: Drug uptake in human hepatocyte at 2 uM after 24 hrs assessed as 1-((2R,3R,4R,5R)-3-fluoro-4-hydroxy-5-(hydroxymethyl)-3-methyl-tetrahydrofuran-2-yl)[…] tri phosphate level per 10^6 cells; outline: as §1
Hepatocyte [16] = assay: Drug uptake in human hepatocyte at 50 uM after 24 hrs assessed per 10^6 cells; outline: as §2
Hepatocyte [17] = assay: Drug uptake in human hepatocyte at 10 uM after 24 hrs assessed per 10^6 cells; outline: as §2
Hepatocyte [18] = assay: Drug uptake in human hepatocyte at 250 uM after 24 hrs assessed per 10^6 cells; outline: as §2
Hepatocyte [19] = assay: Drug uptake in human hepatocyte at 2 uM after 24 hrs assessed as 4-amino-1-((2R,3R,4R,5R)-3-fluoro-4-hydroxy-5-(hydroxymethyl)-3-methyl-tetrahydrofuran-2-yl)pyrimidin-2(1H)-one di phosphate level per 10^6 cells; outline: as §2
Hepatocyte [20] = assay: Drug uptake in human hepatocyte at 10 uM after 24 hrs assessed as 4-amino-1-((2R,3R,4R,5R)-3-fluoro-4-hydroxy-5-(hydroxymethyl)-3-methyl-tetrahydrofuran-2-yl)pyrimidin-2(1H)-one di phosphate level per 10^6 cells; outline: as §2
Hepatocyte [21] = assay: Drug uptake in human hepatocyte at 10 uM after 24 hrs assessed as 1-((2R,3R,4R,5R)-3-fluoro-4-hydroxy-5-(hydroxymethyl)-3-methyl-tetrahydrofuran-2-yl)pyrimidine-2,4(1H,3H)-dione tri phosphate level per 10^6 cells; outline: as §2
Hepatocyte [22] = assay: Drug uptake in human hepatocyte at 50 uM after 24 hrs assessed as 4-amino-1-((2R,3R,4R,5R)-3-fluoro-4-hydroxy-5-(hydroxymethyl)-3-methyl-tetrahydrofuran-2-yl)pyrimidin-2(1H)-one di phosphate level per 10^6 cells; outline: as §2
Hepatocyte [23] = assay: Drug uptake in human hepatocyte at 25 uM after 24 hrs assessed as 1-((2R,3R,4R,5R)-3-fluoro-4-hydroxy-5-(hydroxymethyl)-3-methyl-tetrahydrofuran-2-yl)pyrimidine-2,4(1H,3H)-dione tri phosphate level per 10^6 cells; outline: as §2

## C[C@@]1(F)[C@H](O)[C@@H](CO)O[C@H]1n1ccc(N)nc1=O
Hepatocyte [1]
  Drug uptake: 30.4 pmol
Hepatocyte [2]
  Drug uptake: 0.6 pmol
Hepatocyte [3]
  Drug uptake: 40.9 pmol
Hepatocyte [4]
  Drug uptake: 11.3 pmol
Hepatocyte [5]
  Drug uptake: 9.5 pmol
Hepatocyte [6]
  Drug uptake: 4.8 pmol
Hepatocyte [7]
  Drug uptake: 31.9 pmol
Hepatocyte [8]
  Drug uptake: 36.4 pmol
Hepatocyte [9]
  Drug uptake: 1 pmol
Hepatocyte [10]
  Drug uptake: 1529.9 pmol
Hepatocyte [11]
  Drug uptake: 1.4 pmol
Hepatocyte [12]
  Drug uptake: 2 pmol
Hepatocyte [13]
  Drug uptake: 1.1 pmol
Hepatocyte [14]
  Drug uptake: 34.5 pmol
Hepatocyte [15]
  Drug uptake: 1.3 pmol
Hepatocyte [16]
  Drug uptake: 847.9 pmol
Hepatocyte [17]
  Drug uptake: 165.5 pmol
Hepatocyte [18]
  Drug uptake: 3591.3 pmol
Hepatocyte [19]
  Drug uptake: 0.3 pmol
Hepatocyte [20]
  Drug uptake: 2.4 pmol
Hepatocyte [21]
  Drug uptake: 9.6 pmol
Hepatocyte [22]
  Drug uptake: 8.2 pmol
Hepatocyte [23]
  Drug uptake: 21.7 pmol
